SF-1 act = activators of human nuclear receptor SF-1. Q13285. CHO-K1 Gal4-SF-1 LBD luciferase reporter; % increase over DMSO SF-1-specific signal. activation, % at 10 µM. 65,000 compounds, 1.9% hits. AID 522;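 active = activation above the mean activation of all tested compounds plus 3 SD, cut at about 50% in these data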
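Assay system: CHO-K1 cells co-transfected with Gal4 DBD–human SF-1 LBD, 5xGal4 luciferase reporter / Input: 4,000 cells per well / Incubation: 20 h compound exposure at 37 °C after 1 h cell settling / Detection: SteadyLite luciferase luminescence / Control set: DMSO negative control and −SF1 background wells / Replication: one test per compound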
ERb SRC1 inh = blocks coactivator binding to human estrogen receptor beta. Q92731. TR-FRET ER-beta LBD / SRC1-Cy5 peptide binding; receptor agonist-loaded with 1 µM estradiol. inhibition, % at 25.6 µM. 86,000 compounds, 1.3% hits;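 active = compounds whose percent inhibition of the receptor-coactivator binding signal exceeds about 50% in the single-dose screen, limit read from the data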
Target sequence (Q92731 whole entry, looked up, the tested form may be a part): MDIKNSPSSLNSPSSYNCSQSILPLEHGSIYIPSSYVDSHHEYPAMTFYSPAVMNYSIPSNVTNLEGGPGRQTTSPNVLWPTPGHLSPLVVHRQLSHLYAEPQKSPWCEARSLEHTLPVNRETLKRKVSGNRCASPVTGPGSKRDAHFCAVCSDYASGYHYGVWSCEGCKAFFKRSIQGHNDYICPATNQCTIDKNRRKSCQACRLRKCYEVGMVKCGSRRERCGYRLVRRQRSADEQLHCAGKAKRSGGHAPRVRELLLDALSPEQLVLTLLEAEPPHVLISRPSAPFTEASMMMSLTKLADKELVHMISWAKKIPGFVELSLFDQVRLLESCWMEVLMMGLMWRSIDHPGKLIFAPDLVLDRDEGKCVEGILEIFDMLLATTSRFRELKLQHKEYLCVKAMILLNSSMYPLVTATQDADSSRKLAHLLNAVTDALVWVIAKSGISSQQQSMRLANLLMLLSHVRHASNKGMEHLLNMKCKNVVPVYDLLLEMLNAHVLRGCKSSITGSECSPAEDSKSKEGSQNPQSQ
ERa coact pot = ER-alpha (human) coactivator binding potentiation | 86,000 compounds, 1.3% hits | TR-FRET ERalpha-LBD/SRC-Cy5 coactivator binding, 2 h; 100 = basal binding, no effect | P03372 | coactivator binding (% of control), % at 25.6 µM; in the data active = activity above about 200%;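 note: binding measured in presence of low estradiol as agonist stimulus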
ERa coact inh = blocks coactivator binding to human estrogen receptor alpha; TR-FRET ER-alpha LBD / SRC-1 peptide, estradiol-bound; inhibition, % at 25.6 µM; P03372; 86,000 compounds, 1.7% hits; in the data active = inhibition above about 50%
RORA act = activators of human nuclear receptor RORA | CHO-K1 Gal4-RORA LBD luciferase reporter, luminescence; percent increase over mock-subtracted basal signal | activation, % at 10 µM | P35398 | 65,000 compounds, 1.5% hits;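 active = activation above the mean of all tested compounds plus 3 SD, cut at about 49% in these data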
Pyk2 oligo antag = Pyk2 (human) oligomerization antagonism | Q14289 | Q293 cells, Pyk2 FERM NanoBiT luminescence; stronger effect = lower value | z-score (the deposit names both 25 µM and 10 µM) | 99,000 compounds, 0.83% hits | AID 1347419;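 active = Z-score of -3 or lower, scaled per plate to the spread of control and sample wells; inactive = z-score above -3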;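 note: negative z-score means lost luminescence so less FERM oligomerization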
Of the large screens only hits and unclear results are named; the others gave an inactive call; [ ] = remark or other dose. An excerpt weighted towards active compounds, which were near 4.8% of everything screened.

COc1ccc(-n2ncc3c(NCc4ccco4)ncnc32)cc1	SF-1 act 69, RORA act 62
COc1ccc(C(C(=O)NC2CCCC2)N(C(=O)c2ccco2)c2ccc3c(c2)OCO3)cc1OC (configuration not stated)	ERb SRC1 inh 57
Cc1[nH]nc(SCC(=O)N2CCCCC2)c1[N+](=O)[O-]	ERa coact pot 691[fluorescence artefact?] (no result: SF-1 act, RORA act)
Nc1nc(Nc2ccc(Cl)cc2Cl)nc(C(F)(F)F)n1	SF-1 act 85, RORA act 56
COc1cc(CC(=O)NCc2ccco2)cc(OC)c1OC	none (no result: SF-1 act, ERb SRC1 inh, ERa coact pot, ERa coact inh, RORA act)
CCOC(=O)CSc1cccc2cccnc12	ERa coact pot 237[fluorescence artefact?]
O=C(CN(Cc1ccco1)C(=O)c1cc(=O)[nH]c2ccccc12)Nc1ccccc1Br	none
COc1ccc(-c2nc3c(c(=O)[nH]c(=O)n3Cc3ccccc3)n2Cc2ccccc2)cc1	Pyk2 oligo antag -3.1 (no result: SF-1 act, ERb SRC1 inh, ERa coact pot, ERa coact inh, RORA act)
COc1ccc(OC)c(NC(=O)COC(=O)c2c3c(nc4ccccc24)CCCC3)c1	Pyk2 oligo antag -4.4 (no result: SF-1 act, ERb SRC1 inh, ERa coact pot, ERa coact inh, RORA act)
O=C(O)CCn1cc(/C=C/C(=O)c2ccc(Cl)cc2)c(-c2ccc(Br)cc2)n1	none (no result: SF-1 act, ERb SRC1 inh, ERa coact pot, ERa coact inh, RORA act)
Cc1ccc2cc(C#N)c(N3CCCN(C(=O)C4CCCO4)CC3)nc2c1 (configuration not stated)	none
Cc1nc2ccc(S(=O)(=O)NCC(=O)NCc3ccc4c(c3)OCO4)cc2s1	none
Cc1nnc(N2C(=O)c3oc4ccccc4c(=O)c3C2c2ccco2)s1 (configuration not stated)	ERb SRC1 inh 62[fluorescence artefact?] (no result: Pyk2 oligo antag)
O=C1OCCC1N1C(=O)c2ccccc2S1(=O)=O (configuration not stated)	none
CCS(=O)(=O)N1CCC(NC(=O)C2CCCCC2)CC1	none
Cc1nc2ccccc2n1C1CC(=O)N(Cc2ccccc2)C1=O (configuration not stated)	none (no result: SF-1 act, RORA act)
CCC1=Nc2ccc(Br)cc2C(c2ccccc2)N1CC(=O)OC (configuration not stated)	none (no result: SF-1 act, ERb SRC1 inh, ERa coact pot, ERa coact inh, RORA act)
CC1(C)Cc2nc3sc4c(=O)n(CC(=O)NCc5ccco5)cnc4c3cc2CO1	SF-1 act 62
CCn1c2ccccc2c2nnc(SCC(=O)N3CC(C)OC(C)C3)nc21 (configuration not stated)	none
Cc1cc(NC(=O)c2c(F)cccc2F)n(-c2nc3ccccc3[nH]2)n1	none (no result: SF-1 act, RORA act)
CCOC(=O)N1CCC(NC(=O)CC(NS(=O)(=O)c2ccc(Cl)cc2)c2ccco2)CC1 (configuration not stated)	none
Cc1ccc2oc(=O)c3cc(C(=O)N4CCN(C(=O)c5ccco5)CC4)sc3c2c1	none (no result: Pyk2 oligo antag)
Cc1nc2c(c(=O)n1CC1CCCO1)c1nc3ccccc3nc1n2Cc1ccc2c(c1)OCO2 (configuration not stated)	ERb SRC1 inh 58[fluorescence artefact?], ERa coact inh 69[fluorescence artefact?] (no result: Pyk2 oligo antag)
CCC1Cc2c(nc3c4c(nc(N5CCOCC5)c(C#N)c24)NC(C)=N3)O1 (configuration not stated)	none (no result: Pyk2 oligo antag)
CCn1c(SCC(=O)NCc2cccs2)nnc1-c1cccs1	none
COc1ccc(NC(=O)C2CCN(Cc3cnn(-c4ccccc4)c3-n3cccc3)CC2)cc1OC	none
COc1ccccc1NC(=O)CSc1nnc(COc2ccc(Cl)cc2)n1Cc1ccco1	none
CC(C)CCN1CC(O)=C(c2nc(-c3ccc(Cl)cc3)cs2)C1=N	ERa coact pot 219 (no result: SF-1 act, RORA act)
CCOc1ccc(NC(=O)c2cc3n(n2)C(C(F)(F)F)CC(c2ccco2)N3)cc1 (configuration not stated)	RORA act 60
COC(=O)CN1C(c2ccccc2)=Nc2ccc(Cl)cc2C1c1ccccc1 (configuration not stated)	Pyk2 oligo antag -3 (no result: SF-1 act, ERb SRC1 inh, ERa coact pot, ERa coact inh, RORA act)
Cc1cc(C)nc(Nc2nc3ccccc3[nH]2)n1	none
O=C(c1ccc(NC2=NC3CS(=O)(=O)CC3S2)cc1)N1CCc2ccccc2C1 (configuration not stated)	none (no result: Pyk2 oligo antag)
Cc1cccc(OCCn2c(=O)n(C)c3ccccc32)c1	SF-1 act 81, RORA act 67 (no result: Pyk2 oligo antag)
CC(C)(C)c1cc(Cc2ccccc2)[nH]n1	none
COCCNC(=O)CSc1ncnc2sccc12	none (no result: SF-1 act, RORA act)
COc1cc(NC(=O)c2c3c(nc4ccccc24)CCC3)cc(OC)c1	none (no result: SF-1 act, ERb SRC1 inh, ERa coact pot, ERa coact inh, RORA act)
Cc1ccc2nc3ccc(N4CCCC4)nn3c(=O)c2c1	RORA act 53.6 (no result: ERb SRC1 inh, ERa coact pot, ERa coact inh)
CC1(C)CC2CC(C)(CN2S(=O)(=O)c2cccc(N)c2)C1 (configuration not stated)	ERa coact pot 237[fluorescence artefact?] (no result: SF-1 act, RORA act)
O=C(Cc1cccs1)Nc1nncs1	ERb SRC1 inh 56
c1ccc(-c2csc(Nc3cccnc3)n2)nc1	SF-1 act 56.6
COc1ccc(CNCC(=O)Nc2cc(C)nn2-c2nc(C)cc(C)n2)cc1OC	none (no result: ERb SRC1 inh, ERa coact pot, ERa coact inh, Pyk2 oligo antag)
O=C1CC(C(F)(F)C(F)(F)C(F)(F)C(F)F)=Nc2ccccc2N1	none
O=C(Nc1ccc(Br)cn1)c1ccc2nccnc2c1	SF-1 act 69
Cc1csc(NC(=O)c2sc3nc(-c4cccs4)ccc3c2N)n1	SF-1 act 50, ERb SRC1 inh 53[fluorescence artefact?], ERa coact inh 85[fluorescence artefact?] (no result: Pyk2 oligo antag)
CCCc1cc(=O)oc2cc(OCC(=O)N3CCc4ccccc43)ccc12	ERa coact pot 335[fluorescence artefact?] (no result: SF-1 act, RORA act)
COc1ccc(Cn2c(C3CC3)nc3ccc(NC(C)=O)cc3c2=O)cc1	SF-1 act 58, RORA act 77
Cc1noc(C)c1C(=O)OC(C(=O)NC1CCCC1)c1ccc(F)cc1 (configuration not stated)	none
CCOC(=O)c1ccc(NC(=O)CSc2nnc(-c3cccs3)n2CC)cc1	ERa coact pot 383.5[fluorescence artefact?]
Cc1cc(C)cc(NC(=O)N2CCC(c3nc4ccccc4o3)CC2)c1	ERa coact pot 680.4[fluorescence artefact?]
c1cnc2c(SCc3ccc(-c4nnco4)cc3)cccc2c1	SF-1 act 62
Cc1ccc(CNc2ccc(O)cc2)cc1	ERb SRC1 inh 65[fluorescence artefact?]
COc1ccc(Nc2nc(N)nc(CSc3n[nH]c(-c4ccccc4)n3)n2)cc1	none (no result: ERb SRC1 inh, ERa coact pot, ERa coact inh)
CCCS(=O)(=O)N1CCC(C(=O)NCc2ccco2)CC1	none
Cc1ccc2c(CC(=O)OCc3csc(C)n3)coc2c1	none
O=c1[nH]c(=O)n(Cc2ccco2)c2c1C(C(F)(F)F)(C(F)(F)F)N=C(Cc1ccccc1)N2	Pyk2 oligo antag -3.68 (no result: SF-1 act, RORA act)
NC(=O)c1c(NC(=O)c2cccs2)sc2c1CCCCCC2	ERa coact inh 60, RORA act 56
